According to ChEMBL document CHEMBL1147088, “Small molecule obatoclax (GX15-070) antagonizes MCL-1 and overcomes MCL-1-mediated resistance to apoptosis” (Proc Natl Acad Sci U S A, 2007):
Calls of active or inactive are those of the source. No cut-off for these calls is given here.

What was measured:
[1] = Cytotoxicity against mouse B16-F1 cells transfected with MCL1 siRNA assessed as assessed as annexin 5 uptake at 100 nM after 24 hrs by flow cytometry; assay type: functional
[2] = Cytotoxicity against mouse B16-F1 cells transfected with luciferase siRNA assessed as assessed as annexin 5 uptake at 100 nM after 24 hrs by flow cytometry; assay type: functional
Eu-Myc [3] = test: Induction of apoptosis in mouse Eu-Myc cells overexpressing BCL2 assessed as inhibition of cell survivability at 1 uM; assay type: functional, cell-based
Mus musculus [4] = test: Toxicity in CB17 SCID mouse bearing human PC3 cells xenografts assessed as weight change at 2 mg/kg, ip administered once in 3 days for 5 times after 14 days; assay type: organism-based, PC-3; design: dose 2 mg/kg, route intraperitoneal; details: in vivo, 336 h
Outline: (§1)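 Tumor-bearing mice as in the xenograft study (BALB/c with 4T1; CB17 SCID with C33A, PC3, SW480), 8 per cohort, dosed i.p. once every 3 days ×5. Body weight measured three times weekly; animal deaths and weight change recorded 14 days after first injection.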

Bcl-2-like protein 10 = target: T1, Bcl-2-like protein 10 (Homo sapiens, UniProt Q9HD36); test: Inhibition of BH3 peptide binding to human recombinant BCL-b by fluorescence polarization assay
T1 sequence (Q9HD36 whole entry): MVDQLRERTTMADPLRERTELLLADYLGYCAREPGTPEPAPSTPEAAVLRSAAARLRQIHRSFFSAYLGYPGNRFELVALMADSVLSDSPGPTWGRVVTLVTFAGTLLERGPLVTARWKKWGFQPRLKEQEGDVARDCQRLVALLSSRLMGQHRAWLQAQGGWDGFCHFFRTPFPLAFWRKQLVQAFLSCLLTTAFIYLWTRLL

Eu-Myc [5] = test: Induction of apoptosis in mouse Eu-Myc cells overexpressing A1 assessed as inhibition of cell survivability at 1 uM; assay type: functional, cell-based
E1A/p53DN [6] = test: Increase in inhibition of MCL1 -/- in mouse Bim transformed E1A/p53DN cells; assay type: functional, cell-based
[7] = target: Induced myeloid leukemia cell differentiation protein Mcl-1 (Homo sapiens, UniProt Q07820); test: Inhibition of BH3 peptide binding to human recombinant MCL1 by fluorescence polarization assay
KB [8] = test: Reversal of MCL1 mediated resistance to ABT-737 in BCL2 overexpressing human KB cells assessed as cell death; assay type: functional, cell-based
Epithelial cell = test: […] in Bax and Bak double knock out E1A/p53DN-transformed mouse kidney epithelial cells assessed as caspase-3 activation at 2.0 uM; assay type: functional, cell-based
Eu-Myc [9] = test: Induction of apoptosis in mouse Eu-Myc cells overexpressing A1 assessed as inhibition of colony formation at 1 uM; assay type: functional, cell-based
SK-MEL-5 [10] = test: Reduction in MCL1-BAK interaction in mitochondria of human SKMel5 cells at 1 uM after 5 hrs by immunoprecipitation; assay type: functional, cell-based
Mus musculus [11] = test: Toxicity in BALB/c mouse bearing mouse 4T1 cells xenografts assessed as weight change at 2 mg/kg, ip administered once in 3 days for 5 times after 14 days; assay type: organism-based; design: dose 2 mg/kg, route intraperitoneal; details: in vivo, 336 h; outline: as §1
KB [12] = test: Release of cytochrome c in mitochondria of human KB cells at 2 uM; assay type: functional, cell-based
Outline: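 Mitochondria isolated from KB cells were incubated 30 min at 37°C with DMSO or compound, then reisolated. Mitochondrial pellet and post-mitochondrial supernatant were analysed by SDS/PAGE and cytochrome c immunoblot, with actin and a control protein as loading controls.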

Eu-Myc [13] = test: Induction of apoptosis in mouse Eu-Myc cells overexpressing MCL1 assessed as inhibition of colony formation at 1 uM; assay type: functional, cell-based
Mus musculus [14] = test: Toxicity in CB17 SCID mouse bearing human C33A cells xenografts assessed as weight change at 2 mg/kg, ip administered once in 3 days for 5 times after 14 days; assay type: organism-based, C-33-A; design: dose 2 mg/kg, route intraperitoneal; details: in vivo, 336 h; outline: as §1
B16-F1 = test: Reversal of MCL1 mediated resistance to bortezomib in mouse B16-F1 cells assessed as cell death; assay type: functional, cell-based
Bcl-2-related protein A1 = target: T2, Bcl-2-related protein A1 (Homo sapiens, UniProt Q16548); test: Inhibition of BH3 peptide binding to human recombinant A1 by fluorescence polarization assay
T2 sequence (Q16548 whole entry): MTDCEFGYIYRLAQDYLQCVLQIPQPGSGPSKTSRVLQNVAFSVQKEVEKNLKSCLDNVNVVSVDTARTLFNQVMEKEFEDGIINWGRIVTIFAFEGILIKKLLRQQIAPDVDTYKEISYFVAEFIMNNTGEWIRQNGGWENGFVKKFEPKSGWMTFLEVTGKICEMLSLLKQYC

Eu-Myc [15] = test: Induction of apoptosis in mouse Eu-Myc cells overexpressing MCL1 assessed as inhibition of cell survivability at 1 uM; assay type: functional, cell-based
E1A/p53DN [16] = test: Increase in inhibition of MCL1 +/+ in mouse Bim transformed E1A/p53DN cells; assay type: functional, cell-based
4T1 = test: Antitumor activity in BALB/c mouse bearing mouse 4T1 cells xenografts at 2 mg/kg, ip administered once in 3 days for 5 times after 14 days; assay type: functional; details: route intraperitoneal
Outline: (§2)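 Female mice, 6–8 weeks (BALB/c for 4T1; CB17 SCID for C33A, PC3, SW480), given s.c. flank cells in PBS. Dosing i.p. once every 3 days ×5, starting day 7 (SW480), 14 (C33A) or 8 (PC3, 4T1). Tumor size measured thrice weekly, volume = length × width²/2, 8 animals/cohort; T/C (mean tumor size change treated ÷ control) at 14 days after first dose.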

SK-MEL-5 [17] = test: Inhibition of MCL1-BAK interaction in mitochondria of human SKMel5 cells at 10 nM; assay type: functional, cell-based
C-33-A = test: Antitumor activity in CB17 SCID mouse bearing human C33A cells xenografts at 2 mg/kg, ip administered once in 3 days for 5 times after 14 days; assay type: functional; details: route intraperitoneal; outline: as §2
Saccharomyces cerevisiae [18] = test: Antagonism of BCL pathway-mediated inhibition of Saccharomyces cerevisiae W301 in absence of BAX/BAK; assay type: functional, organism-based
Outline: (§3)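 W301 yeast transformed with the indicated vectors; cultures in synthetic complete medium with 2% raffinose and 2% galactose, seeded at 0.01 OD units, compound or vehicle added (0.67% DMSO final). Cell density read after 48 h shaking at 30°C.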

Mus musculus [19] = test: Toxicity in CB17 SCID mouse bearing human SW480 cells xenografts assessed as survivability at 2 mg/kg, ip administered once in 3 days for 5 times after 14 days; assay type: organism-based; design: dose 2 mg/kg, route intraperitoneal; details: in vivo, 336 h; outline: as §1
SK-MEL-5 [20] = test: Disruption of BCL2-BIM interaction in mitochondria of human SKMel5 cells 5 hrs by immunoprecipitation; assay type: functional, cell-based
Mus musculus [21] = test: Toxicity in CB17 SCID mouse bearing human PC3 cells xenografts assessed as survivability at 2 mg/kg, ip administered once in 3 days for 5 times after 14 days; assay type: organism-based, PC-3; design: dose 2 mg/kg, route intraperitoneal; details: in vivo, 336 h; outline: as §1
SW480 = test: Antitumor activity in CB17 SCID mouse bearing human SW480 cells xenografts at 2 mg/kg, ip administered once in 3 days for 5 times after 14 days; assay type: functional; details: route intraperitoneal; outline: as §2
Mus musculus [22] = test: Toxicity in CB17 SCID mouse bearing human SW480 cells xenografts assessed as weight change at 2 mg/kg, ip administered once in 3 days for 5 times after 14 days; assay type: organism-based; design: dose 2 mg/kg, route intraperitoneal; details: in vivo, 336 h; outline: as §1
Mus musculus [23] = test: Toxicity in BALB/c mouse bearing mouse 4T1 cells xenografts assessed as survivability at 2 mg/kg, ip administered once in 3 days for 5 times after 14 days; assay type: organism-based; design: dose 2 mg/kg, route intraperitoneal; details: in vivo, 336 h; outline: as §1
Saccharomyces cerevisiae [24] = test: Antagonism of BAX/BAK dependent BCL pathway-mediated inhibition of Saccharomyces cerevisiae W301; assay type: functional, organism-based; outline: as §3
Bcl-2-like protein 2 = target: T3, Bcl-2-like protein 2 (Homo sapiens, UniProt Q92843); test: Inhibition of BH3 peptide binding to human recombinant BCL-w by fluorescence polarization assay
T3 sequence (Q92843 whole entry): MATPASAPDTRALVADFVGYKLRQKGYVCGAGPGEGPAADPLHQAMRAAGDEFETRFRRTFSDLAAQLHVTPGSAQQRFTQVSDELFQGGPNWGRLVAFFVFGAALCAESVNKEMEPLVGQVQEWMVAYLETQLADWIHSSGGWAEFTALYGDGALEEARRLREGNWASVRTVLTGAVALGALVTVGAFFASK

Mus musculus [25] = test: Toxicity in CB17 SCID mouse bearing human C33A cells xenografts assessed as survivability at 2 mg/kg, ip administered once in 3 days for 5 times after 14 days; assay type: organism-based, C-33-A; design: dose 2 mg/kg, route intraperitoneal; details: in vivo, 336 h; outline: as §1
Eu-Myc [26] = test: Induction of apoptosis in mouse Eu-Myc cells overexpressing BCL2 assessed as inhibition of colony formation at 1 uM; assay type: functional, cell-based
PC-3 = test: Antitumor activity in CB17 SCID mouse bearing human PC3 cells xenografts at 2 mg/kg, ip administered once in 3 days for 5 times after 14 days; assay type: functional; details: route intraperitoneal; outline: as §2
KB [27] = test: Cytotoxicity against BCL2 overexpressing human KB cells transfected with MCL1 siRNA assessed as annexin 5 reactivity at 0.5 uM after 72 hrs by flow cytometry; assay type: functional
KB [28] = test: Cytotoxicity in human siRNA-mediated-MCL1-kncok down KB cells overexpressing BCL2 at 0.5 uM; assay type: functional, cell-based
KB [29] = test: Cytotoxicity against BCL2 overexpressing human KB cells transfected with MCL1 siRNA assessed as propidium iodide uptake at 0.5 uM after 72 hrs by flow cytometry; assay type: functional
KB [30] = test: Cytotoxicity in human KB cells overexpressing BCL2 at 0.5 uM; assay type: functional, cell-based
KB [31] = test: Cytotoxicity against BCL2 overexpressing human KB cells transfected with luciferase siRNA assessed as annexin 5 uptake at 0.5 uM after 72 hrs by flow cytometry; assay type: functional
KB [32] = test: Cytotoxicity in human KB cells overexpressing BCL2 at 0.1 uM; assay type: functional, cell-based
KB [33] = test: Cytotoxicity against BCL2 overexpressing human KB cells transfected with luciferase siRNA assessed as propidium iodide uptake at 0.5 uM after 72 hrs by flow cytometry; assay type: functional

Chain of Induced myeloid leukemia cell differentiation protein Mcl-1 (Q07820 whole entry): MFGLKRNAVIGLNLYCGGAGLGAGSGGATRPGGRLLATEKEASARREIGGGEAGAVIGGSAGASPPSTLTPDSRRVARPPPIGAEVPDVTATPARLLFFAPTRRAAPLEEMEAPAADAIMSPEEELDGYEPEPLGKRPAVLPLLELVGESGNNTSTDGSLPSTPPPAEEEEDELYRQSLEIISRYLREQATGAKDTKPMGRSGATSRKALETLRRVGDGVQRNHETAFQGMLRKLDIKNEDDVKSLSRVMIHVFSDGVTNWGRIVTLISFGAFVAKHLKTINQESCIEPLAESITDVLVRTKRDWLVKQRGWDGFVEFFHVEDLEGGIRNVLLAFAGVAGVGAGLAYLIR

CC(C)C[C@H](NC(=O)[C@H](Cc1ccccc1)NC(=O)c1cnccn1)B(O)O [BORTEZOMIB]
Activity [1]: 42%
Activity [2]: 14%

COC1=CC(c2cc3ccccc3[nH]2)=N/C1=C\c1[nH]c(C)cc1C [OBATOCLAX]
Activity (Eu-Myc [3]): Active
Activity (Mus musculus [4]): 10%
Ki (Bcl-2-like protein 10): 1000 nM
Activity (Eu-Myc [5]): Active
Activity (E1A/p53DN [6]): Active
Ki [7]: 1000 nM
Activity (KB [8]): Active
Activity (Epithelial cell): Active
Activity (Eu-Myc [9]): Active
Activity (SK-MEL-5 [10]): Active
Activity (Mus musculus [11]): 1%
Activity (KB [12]): inactive
Activity (Eu-Myc [13]): Active
Activity (Mus musculus [14]): 7%
Activity (B16-F1): Active
Ki (Bcl-2-related protein A1): 1000 nM
Activity (Eu-Myc [15]): Active
Activity (E1A/p53DN [16]): Active
Activity (4T1): 42%
Activity (SK-MEL-5 [17]): Active
Activity (C-33-A): 11%
Activity (Saccharomyces cerevisiae [18]): inactive
Activity (Mus musculus [19]): Non-toxic
Activity (SK-MEL-5 [20]): Active
Activity (Mus musculus [21]): Non-toxic
Activity (SW480): 35%
Activity (Mus musculus [22]): 3%
Activity (Mus musculus [23]): Non-toxic
Activity (Saccharomyces cerevisiae [24]): Active
Ki (Bcl-2-like protein 2): 1000 nM
Activity (Mus musculus [25]): Non-toxic
Activity (Eu-Myc [26]): Active
Activity (PC-3): 28%

CN(C)CC[C@H](CSc1ccccc1)Nc1ccc(S(=O)(=O)NC(=O)c2ccc(N3CCN(Cc4ccccc4-c4ccc(Cl)cc4)CC3)cc2)cc1[N+](=O)[O-] [ABT 737]
Activity (KB [27]): 58%
Activity (Eu-Myc [9]): inactive
Activity (KB [28]): Active
Activity (Eu-Myc [13]): inactive
Activity (KB [29]): 72%
Activity (KB [30]): inactive
Activity (KB [31]): 8%
Activity (KB [32]): inactive
Activity (KB [33]): 9%
Activity (Eu-Myc [26]): Active
